CAL PDZ FP-1: blocks peptide binding to the human CAL PDZ domain; Q9HD26; purified CAL PDZ, TMR-peptide fluorescence polarization, 1 h; inhibition, % at 24.9 µM; hit rate 0.92% among 300,000; AID 602252;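 active = mean inhibition of at least 30% with at least half of replicates also reaching 30%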;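 also: 0% = DMSO neutral control and 100% = excess unlabeled competitor peptide PRC23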
dFosB act: mouse delta FosB homodimer activation. purified delta FosB, TAMRA-CDK5 oligo fluorescence polarization; percent of positive-control signal above neutral wells. hit rate 0.99% among 340,000. activation, % at 25 µM. AID 493131;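 active = mean activation above about 17%, with every replicate also reaching it, limit read from the data, passing the limit was not always enough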
Target sequence (P13346 whole entry, looked up): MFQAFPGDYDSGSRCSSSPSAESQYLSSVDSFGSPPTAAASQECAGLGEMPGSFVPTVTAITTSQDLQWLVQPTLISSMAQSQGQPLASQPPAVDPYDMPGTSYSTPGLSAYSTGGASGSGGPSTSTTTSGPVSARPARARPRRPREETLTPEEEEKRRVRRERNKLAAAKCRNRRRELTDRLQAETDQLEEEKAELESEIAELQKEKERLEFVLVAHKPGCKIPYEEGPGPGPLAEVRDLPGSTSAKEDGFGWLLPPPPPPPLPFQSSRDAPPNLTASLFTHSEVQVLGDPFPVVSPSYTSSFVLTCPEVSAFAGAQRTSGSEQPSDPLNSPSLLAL
S100A4 MyoIIA: blocks human S100A4 binding to myosin IIA peptide | inhibition, % at 10.7 µM | hit rate 0.14% among 360,000 | P26447 | S100A4/TAMRA-MyoIIA peptide fluorescence polarization | AID 652163;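 active = mean inhibition of at least 70% across replicates, with every replicate also reaching that level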
Target sequence (P26447 whole entry, looked up): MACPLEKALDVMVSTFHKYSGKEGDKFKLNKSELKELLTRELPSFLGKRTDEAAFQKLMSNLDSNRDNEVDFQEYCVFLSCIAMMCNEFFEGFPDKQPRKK
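Test system – S100A4 monomer (human) · Compound – single-point compound testing · Schedule – 5 min incubation before reading · Probe or stimulus – TAMRA-labelled myosin IIA heavy-chain peptide probe, 5 nM · Benchmarks – neutral control DMSO, positive control TFP · Medium – Calcium-containing HEPES buffer, pH 7.2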
CAL PDZ FP-2: human CAL PDZ-peptide interaction inhibition. Q9HD26. purified CAL PDZ, TMR-peptide fluorescence polarization, 1 h. inhibition, % at 20 µM. hit rate 0.02% among 330,000. AID 504414;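 active = highest replicate inhibition of at least 40%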;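 also: plate controls were DMSO neutral control wells for no effect and unlabeled competitor peptide control wells for full effect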
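Test system: tagged CAL PDZ domain / Buffer or medium: sodium phosphate/NaCl buffer pH 7.4 with TCEP, IgG, Thesit / Reagent: TMR-labelled reporter peptide T*-PRC34 bound in PDZ groove / Compound dosing: single point, 20 µM / Schedule: 1 h incubation at room temperature before polarization reading / Technique: fluorescence polarization (mP) / Benchmarks: unlabelled peptide, DMSO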
Statin myotox sup: protects C2C12 myotubes from simvastatin toxicity. rescue of ATP level, % at 7.49 µM. ATP luminescence, 48 h; scaled: DMSO 0, geranylgeraniol control 100. hit rate 0.78% among 330,000;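 active = mean ATP rescue above about 67%, or every replicate alone reaching that limit, limit read from the data, passing the limit was not always enough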;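 also: myotubes were challenged with 10 µM simvastatin during compound exposure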
CDK5 inh: blocks human CDK5/p35 kinase activity; AID 488839; inhibition, % at 10 µM; hit rate 0.01% among 330,000; Q00535+Q15078; Recombinant CDK5/p35, ADP-Glo luminescence, 60 min;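 active = highest replicate inhibition of at least 50% and at least 75% of replicates reaching 50%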;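 also: plate controls were DMSO neutral control for no effect and GW8510 at 10 µM for full effect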
The depositor's hits bear a star; . = no result shown; + = active, no number. Compounds with a hit are over-represented: about 2% of the library has one in this group of screens.

SMILES | CAL PDZ FP-1 | dFosB act | S100A4 MyoIIA | CAL PDZ FP-2 | Statin myotox sup | CDK5 inh
COc1ccc(NC(=O)COC(=O)/C=C/c2ccccc2[N+](=O)[O-])cc1 | -1.9 | 2.9 | . | -0.9 | . | 0.2
NC(=O)c1cc(-c2ccncc2)nc2ccc(Cl)cc12 | 7.3 | -9.3 | -5.4 | -1.0 | . | 0.3
O=C1c2cccc3cc([N+](=O)[O-])cc(c23)C(=O)N1CC1CCCO1 (stereo not given) | . | 5.2 | 12.2 | -0.4 | 5.2 | 0.1
COc1ccc(NC(=O)CC#N)cc1OC | 30.2* | 0.7 | . | . | . | -0.3
Cc1ccc(COc2ccc3c(c2)OCO3)cc1 | 39.6* | 5.6 | -18.8 | -1.1 | 3.8 | 0.6
C[C@@H]1CN([C@H](C)CO)C(=O)c2cc(NC(=O)NC3CCCCC3)ccc2O[C@H]1CN(C)Cc1ccc(-c2ccccc2)cc1 | . | . | -2.4 | . | . | .
CCOC(=O)c1c[nH]c2c(Cl)ccc(Cl)c2c1=O | . | -15.7 | . | -1.9 | 2.2 | -0.4
COc1ccc(OC)c(NC(=O)COc2ccc(Br)cc2)c1 | -1.0 | -3.0 | -2.2 | 1.2 | 14.8 | 0.5
O=C(CCn1cccc1)NC1CCCc2ccccc21 (stereo not given) | -4.0 | 2.1 | . | 0.4 | 152.4* | 1.0
Cc1ccc(C(=O)CCC(=O)NC2CCCC(C)C2C)cc1 (stereo not given) | 90.5* | -7.3 | -0.8 | -1.6 | . | -2.3
COc1ccc2nc(C)cc(Nc3ccc(C)cc3)c2c1 | 8.4 | 8.3 | 0.5 | -3.8 | -14.1 | 0.6
CC(C)(C)OC(=O)NCCCCCNC(=O)c1[nH]cnc1C(=O)N[C@@H](Cc1ccccc1)C(=O)OCc1ccccc1 | -3.2 | -8.8 | -0.8 | -0.8 | 131.9* | -0.5
O=C(Nc1ccncc1)c1sc2ccccc2c1Cl | -0.4 | -23.9 | 2.5 | -1.0 | . | 1.1
CC(=O)c1ccc(-n2cc(C#N)c(=O)[nH]c2=O)cc1 | -4.8 | 6.2 | 3.3 | -1.5 | -8.9 | -0.4
O=C1COc2ccccc2CN1 | + | 0.4 | . | -0.7 | -10.5 | 1.2
COc1ccccc1CNC(=O)COC(=O)CC1CC2CCC1C2 (stereo not given) | 80.3* | -8.5 | 1.9 | -0.4 | 5.9 | -1.1
C[C@@H]1CN([C@H](C)CO)C(=O)c2cc(C#CCN(C)C)cnc2O[C@@H]1CN(C)Cc1ccncc1 | . | . | 8.3 | . | 5.4 | .
O=C(Nc1ccc2c(c1)OCO2)c1ccc2nc[nH]c2c1 | -2.5 | -0.9 | . | 0.5 | 85.7* | 0.1
COc1cc(C(=O)Nc2nc3ccc4nc(C)sc4c3s2)cc(OC)c1OC | -2.9 | 6.1 | . | -3.2 | -5.3 | 4.9
Cc1c(NC(=O)CSc2ccc(Cl)cc2)c(=O)n(-c2ccccc2)n1C | -3.9 | -1.7 | 0.8 | -2.6 | . | 0.2
O=C(NC(=S)Nc1ccc(S(=O)(=O)Nc2nccs2)cc1)c1ccc(F)cc1 | 53.9* | -4.2 | 11.9 | -1.6 | . | 2.0
CC(C)C(=O)Nc1ccc(C(=O)N/N=C/c2cc(Br)cc(Br)c2O)cc1 | -1.0 | 13.1 | 3.6 | -2.5 | . | -0.2
CCCCC1CC2=C(C(=O)OC(C)(C)O2)C(c2cccc3ccccc23)O1 (stereo not given) | . | . | -5.5 | . | -2.9 | .
O=C(CSc1ccsc1[N+](=O)[O-])NCc1ccccc1 | -7.0 | -2.8 | 104.1* | -0.2 | 9.4 | 0.5
CCOC(=O)[C@@H]1CSCCS(=O)(=O)N1C(=O)[C@H](C)NC(=O)OC(C)(C)C | . | . | 5.5 | . | . | .
SMILES | CAL PDZ FP-1 | dFosB act | S100A4 MyoIIA | CAL PDZ FP-2 | Statin myotox sup | CDK5 inh
CCOC(=O)C1=C(C)NC(C)=C(C(=O)OCC)C1c1ccc(C)o1 | 73.9* | -2.0 | -10.1 | -0.9 | . | 0.2
COc1ccc(OC)c(NC(=O)NNC(=O)CCCOc2ccc(Cl)cc2C)c1 | 47.8* | -11.7 | 1.9 | -0.5 | . | -3.1
O=C(N/N=C/c1ccccc1O)c1ccncc1 | 1.8 | 1.1 | -3.6 | -0.7 | -8.8 | -0.5
C[N+](C)(CC#N)C/C=C\c1ccccc1 | 76.0* | 0.0 | -18.2 | -0.4 | . | -4.1
CN1CCN(C(=O)C[C@H]2C=C[C@@H](NS(=O)(=O)c3cccc(F)c3)[C@H](CO)O2)CC1 | . | . | -0.3 | . | 7.6 | .
O=C1C=C(c2ccccc2)OC(c2ccccc2)O1 (stereo not given) | 47.0* | -8.3 | -0.4 | -7.9 | 10.9 | -1.2
Cc1noc(C)c1S(=O)(=O)Nc1ccc2c(c1)C(=O)N([C@H](C)CO)C[C@H](C)[C@@H](CN(C)S(=O)(=O)c1cccs1)OCCCC[C@@H](C)O2 | . | . | . | . | 1.4 | .
O=C(CCCN1C(=O)/C(=C/c2cccs2)SC1=S)Nc1ccccc1O | -3.0 | 33.6* | -1.2 | -1.4 | 19.4 | 0.3
COC(=O)C[C@H]1CC[C@H]2[C@@H](COc3ccc(NC(=O)c4ccc(OC)cc4)cc3C(=O)N2C)O1 | . | . | -3.8 | . | . | .
CCN(C(=O)CSc1ncccc1C(=O)OC(C)C)c1cccc(C)c1 | -4.2 | -14.5 | . | -0.4 | -0.9 | -0.4
N#CCCCSc1nnc(CSc2nc3ccccc3s2)n1-c1ccccc1 | -0.7 | 0.4 | . | -2.1 | 102.7* | -2.7
COc1cccc(C(C(=O)NC(C)(C)C)N(C(=O)CCC(=O)Nc2cc(C)on2)C(C)(C)C)c1OC (stereo not given) | -2.6 | -5.4 | . | . | 66.6* | -3.8
CC1(C)Cc2ccccc2-c2nnc(-c3ccccc3)n21 | . | 6.4 | . | -0.2 | . | 0.8
COc1ccc(-c2n[nH]c(C)c2-c2cc(OC)ccc2O)cc1 | -10.6 | 0.0 | . | -2.2 | 134.0* | -0.2
Cc1cc(S(=O)(=O)n2[nH]c(=O)c(CCO)c2C)c(Cl)cc1Cl | -5.5 | -6.0 | -2.2 | -2.3 | 2.7 | -0.5
COc1ccc(OC)c(-c2oc3ccccc3c(=O)c2O)c1 | -6.3 | -1.3 | 25.5 | -2.1 | -13.1 | 1.4
Cc1ccc(S(=O)(=O)Nc2ccc3c(c2)C(=O)N([C@H](C)CO)C[C@H](C)[C@H](CN(C)C(=O)NC(C)C)OCCCC[C@H](C)O3)cc1 | . | . | 0.2 | . | . | .
CCc1nc2ccccc2c(C(=O)Oc2cccc3cccnc23)c1C | -0.3 | -15.9 | . | 22.9 | . | -2.5
CC(Oc1ccccc1)C(=O)Nc1cccc(NC(=O)c2ccco2)c1 (stereo not given) | 118.5* | -6.2 | -1.1 | . | 4.0 | 0.5

Assay outcomes (PubChem)
